Screening data deposited in PubChem by Broad Institute.
CaV13 ICDI inh – Disruptors of the CACNA1D IQ motif to Ca2+-dependent inactivation inhibitor domain association, primary screening, Förster resonance energy transfer in intact living …; AID 743397; inhibition, % at 12.3 µM; hit rate 0.098% among 340,000; HEK cells, CFP/YFP FRET ICDI-IQ, plate reader, 10 min; percent FRET-ratio fall versus neutral wells;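 active = mean replicate inhibition of at least 30% and at least 1% of replicates passing that level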;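 also: 0% = median of the neutral control wells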
FN deposit inh – inhibitors of fibronectin matrix deposition, primary screen, AH1F cells, Alexa488-fibronectin fluorescence, plate reader | AH1F fibroblasts, overnight | inhibition, % at 12.6 µM | hit rate 0.086% among 350,000 | AID 743247, 2014;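 active = mean inhibition across replicates of 30% or more, regardless of how many single replicates reach that level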;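 also: positive control wells lacked labelled fibronectin entirely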
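Assay system: AH1F fibroblasts assembling fluorescent fibronectin matrix; Amount: 10000 AH1F cells per well; Buffer or medium: DMEM, 2% serum; Probe or stimulus: Alexa488-fibronectin, 24 nM final in well; Doses: single compound dose, delivered by pin transfer; Incubation: 1 h adhesion, overnight exposure; Measured by: fluorescence 485/525 nm; Read-out: fibronectin deposition inhibition.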
RAD54 branch – inhibitors of human RAD54 branch migration, primary screen, biochemical, fluorescence, single point | DNA repair and recombination protein RAD54-like (Homo sapiens), Q92698 | RAD54 Holliday junction branch migration, FAM/BHQ fluorescence | inhibition, % at 10.4 µM | hit rate 0.14% among 360,000 | AID 602329, 2012;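 active = mean normalized replicate activity at least 40 and at least half of replicates scoring 40 or more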;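 also: 0% = median of neutral control wells and 100% = median of positive control wells; inhibitors cause a drop in the FAM fluorescence signal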
Target sequence (Q92698 whole entry, looked up): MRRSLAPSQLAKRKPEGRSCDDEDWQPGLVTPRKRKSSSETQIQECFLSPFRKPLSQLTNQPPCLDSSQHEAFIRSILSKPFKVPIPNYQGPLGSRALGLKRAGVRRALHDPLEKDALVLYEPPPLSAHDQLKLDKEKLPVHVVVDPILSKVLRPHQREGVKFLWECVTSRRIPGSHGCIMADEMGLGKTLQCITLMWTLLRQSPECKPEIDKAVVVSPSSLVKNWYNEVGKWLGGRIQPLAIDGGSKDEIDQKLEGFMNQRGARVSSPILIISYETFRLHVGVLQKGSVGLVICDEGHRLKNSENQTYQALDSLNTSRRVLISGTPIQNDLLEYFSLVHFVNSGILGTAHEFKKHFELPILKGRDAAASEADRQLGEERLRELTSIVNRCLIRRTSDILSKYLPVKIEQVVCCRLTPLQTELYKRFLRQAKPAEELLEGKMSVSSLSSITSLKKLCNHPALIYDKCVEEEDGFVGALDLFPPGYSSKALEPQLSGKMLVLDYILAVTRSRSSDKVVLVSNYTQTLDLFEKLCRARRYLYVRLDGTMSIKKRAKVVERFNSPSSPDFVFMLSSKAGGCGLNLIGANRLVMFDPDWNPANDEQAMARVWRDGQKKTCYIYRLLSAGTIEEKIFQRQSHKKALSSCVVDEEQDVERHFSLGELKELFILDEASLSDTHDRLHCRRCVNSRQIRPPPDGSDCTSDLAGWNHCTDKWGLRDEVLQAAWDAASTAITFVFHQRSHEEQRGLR
RAD52 inh – RAD52 DNA annealing inhibitors, primary screen, biochemical, FRET, single point, set 2; hit rate 0.46% among 360,000; DNA repair protein RAD52 homolog (Homo sapiens), P43351; AID 651710, 2012; inhibition, % at 18.7 µM; recombinant RAD52 DNA annealing, FRET fluorescence;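 active = every replicate showing at least 50% inhibition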
N-glyco inh – increase of ERlucT glycosylation luciferase signal, primary screen, N-linked glycosylation inhibitor project, D54 ERlucT cells, luminescence, set 2. D54 ERlucT glycosylation luciferase reporter, 24 h; percent of 100 nM tunicamycin response. reporter increase, % at 12.5 µM. hit rate 0.23% among 360,000;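 active = mean luciferase reporter signal, scaled so untreated is 0 and the glycosylation-blocking control 100, at or above a set limit in every replicate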;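 also: luciferase carries N-glycosylation sites so blocking glycosylation raises the light; 0% = median of neutral control wells and 100% = median of 100 nM tunicamycin wells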
* marks the source's active call; other numbers are inactive results; . = no result shown; + = active, no number; ! = not confirmed by another sample. Hits are enriched below; roughly 0.7% of the tested compounds scored in any of these assays.

SMILES | CaV13 ICDI inh | FN deposit inh | RAD54 branch | RAD52 inh | N-glyco inh
COc1cccc(S(=O)(=O)Nc2ccc3c(c2)C(=O)N(C)[C@H]2CC[C@H](CC(=O)Nc4cc(F)ccc4F)O[C@@H]2CO3)c1 | . | 1 | . | . | .
N#Cc1cccc(-c2ccc(C3[C@H]4CNC[C@@H]3N4C(=O)Nc3ccc(Cl)cc3)cc2)c1 (stereo partly drawn) | . | 6 | . | -28 | .
O=C(C[C@@H]1C[C@@H]2c3cc(NC(=O)c4ccc5c(c4)OCO5)ccc3O[C@@H]2[C@@H](CO)O1)NCc1ccc(Oc2ccccc2)cc1 | . | 31* | 1 | 5 | .
CC(=O)N1[C@@H]2Cn3c(ccc(-c4ccccc4)c3=O)[C@H]1[C@@H](C(=O)N1CCCCC1)[C@@H]2CO | . | . | 6 | 59* | .
CNC[C@H]1Oc2ncc(C#Cc3ccccc3F)cc2C(=O)N([C@@H](C)CO)C[C@H]1C | . | . | 3 | 2 | .
COc1ccc(-c2csc(CCn3nc(C)cc3C)n2)cc1OC | 3 | 37* | -2 | 5 | 0
COc1ccc(S(=O)(=O)/N=C2/C=CC(=O)C(C)=C2C)cc1 | . | . | -2 | . | 1
CC(=O)c1cccc(-c2ccnc3c2CC(C(=O)NCc2cccs2)O3)c1 (stereo not drawn) | -6 | -11 | 1 | -70 | 34*
O=C(O)[C@@H]1CCCN1S(=O)(=O)c1cccc(S(=O)(=O)N2CCC[C@H]2C(=O)O)c1 | 68* | 6 | -13 | -77 | 1
CO[C@H]1CN(C)C(=O)c2cc(NC(=O)c3ccc(Oc4ccccc4)cc3)ccc2OC[C@H](C)NC[C@H]1C | . | 18 | 14 | 53* | .
CN(C)CCCN(C(=O)c1ccc(N2C(=O)CCC2=O)cc1)c1nc2c(F)cccc2s1 | -4 | -3 | 6 | 2 | 0
COc1ccc(NC(=O)Nc2ccc3c(c2)C(=O)N([C@@H](C)CO)C[C@H](C)[C@H](CN(C)C(=O)Nc2c(C)noc2C)O3)cc1 | . | . | 8 | -1 | .
COc1cccc(-c2ccc(C3[C@@H]4CN(C(=O)Nc5ccc(F)cc5)C[C@H]3N4)cc2)c1 (stereo partly drawn) | . | 2 | . | 41 | .
O=C(/C=C/c1ccccc1)C1=C(O)C(=O)N(CCO)C1c1ccc2c(c1)OCO2 (stereo not drawn) | 34* | -10 | 9 | 8 | 2
Cc1cccc(NC(=O)c2ccc(C3SCC(=O)N3CCc3ccccc3)cc2)c1 (stereo not drawn) | -3 | 33* | 3 | -4 | -7
N=c1c(S(=O)(=O)c2ccccc2)cc2c(=O)n3ccccc3nc2n1Cc1ccco1 | . | . | 4 | . | 2
Cc1ccc(-c2cnc3c(c2)C(=O)N([C@@H](C)CO)C[C@H](C)[C@H](CN(C)CC2CCOCC2)O3)cc1 | . | . | 3 | 3 | .
Cc1ccc(C(c2cc(Cl)c3cccnc3c2O)N2CCN(C)CC2)cc1 (stereo not drawn) | . | . | 8 | . | 43*
COc1ccc(C(=O)NCCNc2nc3ccc(C)cc3cc2C#N)cc1 | 25 | 1 | -12 | -27 | 2
OC[C@@H]1[C@@H](c2ccc(C#Cc3ccccc3F)cc2)[C@H]2CN(CC3CCOCC3)CCCCN12 | . | 5 | -5 | 53* | .
Cc1ccc(CS(=O)Cc2ccc(C(=O)NC3CCCC(C)C3C)o2)cc1 (stereo not drawn) | -4 | 30* | -10 | -17 | -2
CC(=O)N(C1=C(Cl)C(=O)c2ccccc2C1=O)C1CCCCC1 | 16 | 80* | -7 | -9 | 21
COc1cc(C2C3=C(CC(C)(C)CC3=O)N(C)C3=C2C(=O)CC(C)(C)C3)ccc1O | 5 | 3 | 5 | -1 | 1
Cc1ccc(S(=O)(=O)N(C)C[C@H]2OCCCC[C@@H](C)Oc3ccc(NC(=O)CCCN(C)C)cc3C(=O)N([C@@H](C)CO)C[C@H]2C)cc1 | . | -6 | 23 | 51* | .
C[C@H](CO)N1C[C@H](C)[C@H](CN(C)S(=O)(=O)c2ccc(Cl)cc2)Oc2ccc(NC(=O)CCC(F)(F)F)cc2CC1=O | . | 0 | -4 | 4 | .
SMILES | CaV13 ICDI inh | FN deposit inh | RAD54 branch | RAD52 inh | N-glyco inh
CN1CCN(c2ccc(NC(=O)c3ccc(Br)o3)cc2)CC1 | -5 | 10 | -1 | 13 | -8
CN(C)c1ccc2c(c1)[C@H]1C[C@H](CC(=O)N3CCCCC3)O[C@@H](CO)[C@H]1O2 | . | 2 | . | -275 | .
O=C(C=Cc1ccc2c(c1)OCO2)c1ccccc1 | -6 | . | 5 | -38 | 6
Cc1cnc(NC(=O)c2cc(S(=O)(=O)N(C)C)ccc2N2CCCC2)s1 | -6 | 3 | -2 | -10 | 98*
O=C(C1CCC1)N1CC[C@@H]2[C@H](CO)Nc3ccc(C#Cc4cccc(F)c4)cc3[C@@H]21 | . | 7 | -5 | -62 | .
N#Cc1ccc(-c2ccc3c(c2)[C@H]2[C@H](CCN2S(=O)(=O)c2cccc(F)c2)[C@@H](CO)N3)cc1 | . | 7 | 9 | -11 | .
COc1ccccc1CCNCc1ccc(OC)c(OCc2ccccc2)c1 | -4 | -19 | -4 | . | 34*
Cc1ccccc1-c1ccccc1[C@H]1[C@@H](C#N)N(C(=O)c2ccccc2)[C@@H]1CO | . | . | . | -23 | .
Cc1nn(-c2ccccc2)c(Cl)c1/C=N/Nc1nc2ccccc2[nH]1 | 15 | -20 | . | -10 | 66*
CO[C@H]1CN(C)C(=O)c2cc(NC(=O)Nc3ccc(Cl)cc3)ccc2OC[C@H](C)N(C)C[C@H]1C | . | 1 | 7 | 9 | .
O=C1CCc2cc(S(=O)(=O)NC(Cc3ccccc3)C(=O)NCCC3=CCCCC3)ccc2N1 (stereo not drawn) | 66* | -1 | 7 | -29 | -3
Cc1cc(-n2c(SCC(=O)NCCC3=CCCCC3)nc3n[nH]c(C)c3c2=N)ccc1Cl | -3 | -9 | 3 | -7 | 59*
Clc1ccc(C2=Nn3c(nnc3-c3n[nH]c4c3CCC4)SC2)cc1Cl | -5 | 10 | 0 | . | 81*
COc1cccc(-c2nn(C)c3sc(C(=O)NCCCN(C)Cc4ccccc4)cc23)c1 | -20 | 15 | 21 | 12 | 0
Cc1[nH]nc2c1C(c1ccc(-c3ccccc3C#N)o1)C(C#N)=C(N)O2 (stereo not drawn) | . | . | 0 | . | 25*
COc1ccc(-c2ccc(C(c3c(C)[nH][nH]c3=O)c3c(C)[nH][nH]c3=O)o2)c([N+](=O)[O-])c1 | -6 | -9 | . | -2 | 34*
C[C@H]1CN([C@@H](C)CO)C(=O)c2cccc(N(C)C)c2O[C@H]1CN(C)C(=O)Nc1ccccc1 | . | 3 | 19 | -2 | .
C[C@H]1CN([C@@H](C)CO)C(=O)c2cccc(NC(=O)Nc3ccc(F)cc3)c2O[C@@H]1CN(C)C(=O)NC1CCCCC1 | . | . | -1 | 14 | .
CCOc1ncccc1C(=O)N1CCN(c2cccc(C)c2C)CC1 | 12 | -7 | . | 0 | 18
NC(=O)c1ccc(N=Cc2ccc([N+](=O)[O-])s2)cc1 | -5 | -2 | . | -10 | 44*
Cc1ccc2nc3c(cc(S(=O)(=O)c4ccccc4)c(=N)n3Cc3ccco3)c(=O)n2c1 | + | 3 | 2 | -47 | -2
